Results taken from ChEMBL document CHEMBL1141651, “Discovery of a potent, selective, and orally active proteasome inhibitor for the treatment of cancer” (J Med Chem, 2008).
Activity calls are given as the source filed them. No cut-off for these calls is given here.

Assays:
Cytochrome P450 2C9 = Cytochrome P450 2C9 (Homo sapiens, UniProt P11712); assay: Inhibition of human recombinant CYP2C9 upto 30 uM; assay type: ADME; conditions: recombinant enzyme
Summary of the method: (§1)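 Recombinant human P-450 isoforms (1A2, 2C9, 2C19, 2D6) with fluorescent P-450 substrates; tested at concentrations up to 30 µM to gauge inhibition.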

Renin (Homo sapiens) = Renin (Homo sapiens) (UniProt P00797); assay: Inhibition of human renin at 10 uM
[1] = biological target: Cathepsin Z (Homo sapiens) (UniProt Q9UBR2); assay: Inhibition of human cathepsin Z at 10 uM
[2] = biological target: Dipeptidyl peptidase 1 (Bos taurus) (UniProt Q3ZCJ8); assay: Inhibition of bovine cathepsin C at 10 uM
[3] = biological target: Tissue-type plasminogen activator (Homo sapiens) (UniProt P00750); assay: Inhibition of human TPA at 10 uM
[4] = biological target: Dipeptidyl peptidase 4 (Homo sapiens) (UniProt P27487); assay: Inhibition of human DPP4 at 10 uM
Trypsin (Homo sapiens) = Trypsin (Homo sapiens) (UniProt P07477+P07478+P35030); assay: Inhibition of human trypsin at 10 uM; assay type: protein assay
[5] = AUC (0 to infinity) in Sprague-Dawley rat at 0.8 mg/kg, po; assay type: ADME, organism-based; set-up: dose 0.8 mg/kg, route oral, time infinity; conditions: plasma
Summary of the method: (§2)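 Female Sprague–Dawley rats received a single dose by the iv or oral route. AUC from 0 to infinity was reported alongside terminal half-life, Vss, clearance and absolute oral bioavailability.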

[6] = Metabolic stability in human liver microsomes; assay type: ADME, Microsome
[7] = Protein binding in rat plasma; assay type: ADME, cell-free; conditions: read-out: PPB (converted)
[8] = biological target: Matrilysin (Homo sapiens) (UniProt P09237); assay: Inhibition of human MMP7 at 10 uM
[9] = biological target: Neutrophil collagenase (Homo sapiens) (UniProt P22894); assay: Inhibition of human MMP8 at 10 uM
Sus scrofa [10] = species: Sus scrofa; assay: Inhibition of pig pancreatic elastase 1 at 10 uM
Mus musculus = assay: Inhibition of 20S proteasome beta5beta1 subunit binding in human RPMI 8226 cells xenografted mouse; assay type: functional, organism-based
[11] = Half life in Sprague-Dawley rat at 0.8 mg/kg, po; assay type: ADME, organism-based; set-up: dose 0.8 mg/kg, route oral; conditions: in vivo
Summary of the method: (§3)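 Female Sprague–Dawley rats and CD-1 mice each received a single iv or oral (po) dose. Terminal half-life and systemic clearance were estimated from plasma exposure over time, alongside AUC0→∞, Vss and absolute oral bioavailability.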

[12] = Inhibition of bovine alpha chymotrypsin; set-up: species or system Bos taurus
[13] = Half life in Sprague-Dawley rat at 0.2 mg/kg, iv; assay type: ADME, organism-based; set-up: dose 0.2 mg/kg, route intravenous; conditions: in vivo; summary of the method: as §3
[14] = biological target: Protease (Human immunodeficiency virus 1) (UniProt Q9YQ12); assay: Inhibition of HIV1 protease at 10 uM
Caspase-7 (Homo sapiens) = Caspase-7 (Homo sapiens) (UniProt P55210); assay: Inhibition of human caspase 7 at 10 uM
[15] = Half life in CD1 mouse at 10 mg/kg, po; assay type: ADME, organism-based; set-up: dose 10 mg/kg, route oral; conditions: in vivo; summary of the method: as §3
Chymase = Chymase (Homo sapiens, UniProt P23946); assay: Inhibition of human chymase
Caspase-3 (Homo sapiens) = Caspase-3 (Homo sapiens) (UniProt P42574); assay: Inhibition of human caspase 3 at 10 uM
Homo sapiens = species: Homo sapiens; assay: Inhibition of human chymotrypsin at 10 uM
[16] = biological target: Pro-cathepsin H (Homo sapiens) (UniProt P09668); assay: Inhibition of human cathepsin H at 10 uM
[17] = biological target: Neutrophil elastase (Homo sapiens) (UniProt P08246); assay: Inhibition of human neutrophil elastase 2 at 10 uM
[18] = Inhibition of human chymotrypsin
Summary of the method: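 Cross-reactivity was tested against human pancreas α-chymotrypsin using a fluorogenic specific substrate. Results are expressed as IC50.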

Caspase-2 (Homo sapiens) = Caspase-2 (Homo sapiens) (UniProt P42575); assay: Inhibition of human caspase 2 at 10 uM
Cytochrome P450 3A4 = Cytochrome P450 3A4 (Homo sapiens, UniProt P08684); assay: Inhibition of human recombinant CYP3A4; assay type: ADME
[19] = Volume of distribution at steady state in CD1 mouse at 4 mg/kg, iv; assay type: ADME, organism-based; set-up: dose 4 mg/kg, route intravenous; conditions: in vivo, read-out: Vdss
Summary of the method: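 Single-dose pharmacokinetics after iv or oral administration in female Sprague–Dawley rats and in CD-1 mice; plasma exposure (AUC0–∞) used to derive steady-state volume of distribution, clearance, terminal half-life and absolute oral bioavailability.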

Neutrophil elastase = Neutrophil elastase (Homo sapiens, UniProt P08246); assay: Inhibition of human neutrophil elastase 2
[20] = biological target: Cathepsin E (Homo sapiens) (UniProt P14091); assay: Inhibition of human cathepsin E at 10 uM
Caspase-9 (Homo sapiens) = Caspase-9 (Homo sapiens) (UniProt P55211); assay: Inhibition of human caspase 9 at 10 uM
[21] = biological target: Calpain-1 catalytic subunit (Homo sapiens) (UniProt P07384); assay: Inhibition of human calpain 1 at 10 uM
[22] = biological target: Cathepsin D (Homo sapiens) (UniProt P07339); assay: Inhibition of human cathepsin D at 10 uM
Caspase-1 (Homo sapiens) = Caspase-1 (Homo sapiens) (UniProt P29466); assay: Inhibition of human caspase 1 at 10 uM
[23] = biological target: Neprilysin (Homo sapiens) (UniProt P08473); assay: Inhibition of human NEP at 10 uM
[24] = biological target: Cathepsin B (Homo sapiens) (UniProt P07858); assay: Inhibition of human cathepsin B at 10 uM
[25] = biological target: Procathepsin L (Homo sapiens) (UniProt P07711); assay: Inhibition of human cathepsin L at 10 uM
[26] = Metabolic stability in mouse liver microsomes; assay type: ADME, Microsome
[27] = Metabolic stability in rat liver microsomes; assay type: ADME, Microsome
Cathepsin G = Cathepsin G (Homo sapiens, UniProt P08311); assay: Inhibition of human cathepsin G
[28] = Clearance in CD1 mouse at 4 mg/kg, iv; assay type: ADME, organism-based; set-up: dose 4 mg/kg, route intravenous; conditions: in vivo; summary of the method: as §3
[29] = Metabolic stability in dog liver microsomes; assay type: ADME, Canis lupus familiaris, Microsome
[30] = biological target: Macrophage metalloelastase (Homo sapiens) (UniProt P39900); assay: Inhibition of human MMP12 at 10 uM
Cytochrome P450 2D6 = Cytochrome P450 2D6 (Homo sapiens, UniProt P10635); assay: Inhibition of human recombinant CYP2D6 upto 30 uM; assay type: ADME; conditions: recombinant enzyme; summary of the method: as §1
[31] = biological target: Cathepsin G (Homo sapiens) (UniProt P08311); assay: Inhibition of human cathepsin G at 10 uM
[32] = Inhibition of bacterial prolyl oligopeptidase at 10 uM
[33] = biological target: Plasma kallikrein (Homo sapiens) (UniProt P03952); assay: Inhibition of human plasma kallikrein at 10 uM
[34] = biological target: Cathepsin S (Homo sapiens) (UniProt P25774); assay: Inhibition of human cathepsin S at 10 uM
[35] = AUC (0 to infinity) in Sprague-Dawley rat at 0.2 mg/kg, iv; assay type: ADME, organism-based; set-up: dose 0.2 mg/kg, route intravenous, time infinity; conditions: plasma; summary of the method: as §2
Sus scrofa [36] = species: Sus scrofa; assay: Inhibition of pig pepsin at 10 uM
[37] = Inhibition of chymotrypsin-like activity of human 20S proteasome in Molt4 cells; assay type: cell-based; conditions: molt-4
Summary of the method: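 Intact human leukemia Molt-4 cells were given the cell-permeable fluorogenic chymotrypsin-like substrate MeOSuc-FLF-AFC, so the read-out also reflects inhibitor cell permeability. Potency is reported as EC50.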

Sequence of Procathepsin L (Homo sapiens) (P07711 114-333 limits assumed): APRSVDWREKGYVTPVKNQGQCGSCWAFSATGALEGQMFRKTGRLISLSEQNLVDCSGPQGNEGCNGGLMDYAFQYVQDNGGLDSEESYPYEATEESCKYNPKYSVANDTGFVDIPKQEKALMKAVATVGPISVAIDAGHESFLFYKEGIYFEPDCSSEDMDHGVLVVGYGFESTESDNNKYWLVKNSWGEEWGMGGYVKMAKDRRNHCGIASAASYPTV
Sequence of Neutrophil collagenase (Homo sapiens) (P22894 101-467 limits assumed): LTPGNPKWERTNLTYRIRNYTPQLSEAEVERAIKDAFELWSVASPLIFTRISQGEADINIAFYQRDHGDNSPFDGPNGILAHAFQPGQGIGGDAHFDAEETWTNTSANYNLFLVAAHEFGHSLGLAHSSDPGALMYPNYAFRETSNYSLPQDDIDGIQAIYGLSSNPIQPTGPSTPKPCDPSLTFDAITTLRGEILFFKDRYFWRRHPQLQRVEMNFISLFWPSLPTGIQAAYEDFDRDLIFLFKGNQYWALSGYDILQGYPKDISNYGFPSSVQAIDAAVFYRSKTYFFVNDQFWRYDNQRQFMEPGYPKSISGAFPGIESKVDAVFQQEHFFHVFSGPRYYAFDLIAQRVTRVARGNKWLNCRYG
Sequence of Matrilysin (Homo sapiens) (P09237 whole entry): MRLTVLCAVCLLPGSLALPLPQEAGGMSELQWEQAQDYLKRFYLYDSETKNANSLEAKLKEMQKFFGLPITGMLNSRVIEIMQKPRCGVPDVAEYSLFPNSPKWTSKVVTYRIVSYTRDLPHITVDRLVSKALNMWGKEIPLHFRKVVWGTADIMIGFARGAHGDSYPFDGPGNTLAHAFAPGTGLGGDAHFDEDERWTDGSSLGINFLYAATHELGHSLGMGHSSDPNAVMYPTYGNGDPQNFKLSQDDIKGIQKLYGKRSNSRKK
Sequence of Dipeptidyl peptidase 4 (Homo sapiens) (P27487 whole entry, looked up): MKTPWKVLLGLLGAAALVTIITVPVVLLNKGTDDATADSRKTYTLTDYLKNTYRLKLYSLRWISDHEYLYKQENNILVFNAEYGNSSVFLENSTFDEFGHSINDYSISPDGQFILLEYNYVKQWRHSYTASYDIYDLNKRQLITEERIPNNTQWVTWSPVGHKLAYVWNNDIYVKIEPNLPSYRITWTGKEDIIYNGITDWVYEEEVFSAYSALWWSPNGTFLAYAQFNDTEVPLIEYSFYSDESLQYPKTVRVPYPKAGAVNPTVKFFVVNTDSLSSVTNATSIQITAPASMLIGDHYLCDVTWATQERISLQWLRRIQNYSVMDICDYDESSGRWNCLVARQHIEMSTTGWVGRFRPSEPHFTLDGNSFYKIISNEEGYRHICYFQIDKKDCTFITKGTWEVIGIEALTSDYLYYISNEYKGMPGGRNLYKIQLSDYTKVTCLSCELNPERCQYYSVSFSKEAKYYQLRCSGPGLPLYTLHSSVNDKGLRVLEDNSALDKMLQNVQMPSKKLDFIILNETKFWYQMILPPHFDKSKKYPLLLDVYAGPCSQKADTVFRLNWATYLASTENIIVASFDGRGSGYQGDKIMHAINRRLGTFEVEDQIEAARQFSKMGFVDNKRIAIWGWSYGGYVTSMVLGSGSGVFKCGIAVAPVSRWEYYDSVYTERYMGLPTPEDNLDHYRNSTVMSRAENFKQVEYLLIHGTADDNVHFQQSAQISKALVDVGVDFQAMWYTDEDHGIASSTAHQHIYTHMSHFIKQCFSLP
Sequence of Caspase-9 (Homo sapiens) (P55211 1-315 limits assumed): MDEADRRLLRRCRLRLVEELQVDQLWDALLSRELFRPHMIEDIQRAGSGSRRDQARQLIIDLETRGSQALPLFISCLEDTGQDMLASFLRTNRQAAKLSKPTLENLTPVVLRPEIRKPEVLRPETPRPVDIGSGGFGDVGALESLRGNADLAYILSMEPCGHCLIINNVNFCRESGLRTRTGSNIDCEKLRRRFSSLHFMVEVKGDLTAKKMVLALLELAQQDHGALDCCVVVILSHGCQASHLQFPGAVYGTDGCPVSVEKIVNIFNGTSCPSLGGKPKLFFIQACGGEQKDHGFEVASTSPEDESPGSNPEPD
Sequence of Caspase-9 (Homo sapiens) (P55211 331-416 limits assumed): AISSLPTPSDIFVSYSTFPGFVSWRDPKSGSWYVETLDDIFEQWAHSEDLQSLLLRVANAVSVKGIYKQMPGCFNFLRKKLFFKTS
Sequence of Cytochrome P450 2C9 (P11712 whole entry, canonical isoform): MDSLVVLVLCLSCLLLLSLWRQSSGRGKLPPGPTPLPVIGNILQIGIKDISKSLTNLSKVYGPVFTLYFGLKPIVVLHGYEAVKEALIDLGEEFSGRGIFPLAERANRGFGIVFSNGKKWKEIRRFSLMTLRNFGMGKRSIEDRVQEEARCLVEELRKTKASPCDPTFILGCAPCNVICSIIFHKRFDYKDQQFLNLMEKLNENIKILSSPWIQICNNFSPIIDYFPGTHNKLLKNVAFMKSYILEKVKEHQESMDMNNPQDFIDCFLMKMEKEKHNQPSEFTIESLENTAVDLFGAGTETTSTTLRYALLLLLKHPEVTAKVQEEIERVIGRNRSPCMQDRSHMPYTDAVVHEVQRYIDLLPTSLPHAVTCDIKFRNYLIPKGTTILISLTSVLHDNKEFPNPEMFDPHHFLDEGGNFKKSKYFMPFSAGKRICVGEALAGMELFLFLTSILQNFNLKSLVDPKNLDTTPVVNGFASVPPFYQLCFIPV
Sequence of Chymase (P23946 whole entry): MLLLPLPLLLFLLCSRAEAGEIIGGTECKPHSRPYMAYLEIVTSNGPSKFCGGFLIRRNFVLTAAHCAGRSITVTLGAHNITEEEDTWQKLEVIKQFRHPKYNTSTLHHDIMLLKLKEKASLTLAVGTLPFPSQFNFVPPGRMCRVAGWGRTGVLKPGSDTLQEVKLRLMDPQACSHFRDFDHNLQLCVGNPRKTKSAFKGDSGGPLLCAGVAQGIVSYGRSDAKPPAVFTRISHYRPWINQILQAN
Sequence of Macrophage metalloelastase (Homo sapiens) (P39900 106-470 limits assumed): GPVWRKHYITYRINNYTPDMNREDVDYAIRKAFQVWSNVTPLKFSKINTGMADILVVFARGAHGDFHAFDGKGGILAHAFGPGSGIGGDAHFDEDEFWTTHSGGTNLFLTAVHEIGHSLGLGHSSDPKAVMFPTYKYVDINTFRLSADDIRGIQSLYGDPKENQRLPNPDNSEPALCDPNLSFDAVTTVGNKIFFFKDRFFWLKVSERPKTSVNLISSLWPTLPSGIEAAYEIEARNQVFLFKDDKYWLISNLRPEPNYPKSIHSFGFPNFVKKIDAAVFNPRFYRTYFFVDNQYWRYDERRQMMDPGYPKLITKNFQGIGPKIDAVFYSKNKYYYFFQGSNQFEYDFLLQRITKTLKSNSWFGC
Sequence of Caspase-3 (Homo sapiens) (P42574 29-175 limits assumed): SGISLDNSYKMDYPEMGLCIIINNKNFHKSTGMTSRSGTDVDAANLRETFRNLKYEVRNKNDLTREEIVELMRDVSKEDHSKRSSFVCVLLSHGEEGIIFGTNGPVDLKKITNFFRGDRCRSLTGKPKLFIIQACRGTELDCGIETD
Sequence of Caspase-3 (Homo sapiens) (P42574 176-277 limits assumed): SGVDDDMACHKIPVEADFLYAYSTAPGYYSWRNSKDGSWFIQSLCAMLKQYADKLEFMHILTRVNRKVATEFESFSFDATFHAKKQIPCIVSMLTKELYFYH
Sequence of Neprilysin (Homo sapiens) (P08473 whole entry): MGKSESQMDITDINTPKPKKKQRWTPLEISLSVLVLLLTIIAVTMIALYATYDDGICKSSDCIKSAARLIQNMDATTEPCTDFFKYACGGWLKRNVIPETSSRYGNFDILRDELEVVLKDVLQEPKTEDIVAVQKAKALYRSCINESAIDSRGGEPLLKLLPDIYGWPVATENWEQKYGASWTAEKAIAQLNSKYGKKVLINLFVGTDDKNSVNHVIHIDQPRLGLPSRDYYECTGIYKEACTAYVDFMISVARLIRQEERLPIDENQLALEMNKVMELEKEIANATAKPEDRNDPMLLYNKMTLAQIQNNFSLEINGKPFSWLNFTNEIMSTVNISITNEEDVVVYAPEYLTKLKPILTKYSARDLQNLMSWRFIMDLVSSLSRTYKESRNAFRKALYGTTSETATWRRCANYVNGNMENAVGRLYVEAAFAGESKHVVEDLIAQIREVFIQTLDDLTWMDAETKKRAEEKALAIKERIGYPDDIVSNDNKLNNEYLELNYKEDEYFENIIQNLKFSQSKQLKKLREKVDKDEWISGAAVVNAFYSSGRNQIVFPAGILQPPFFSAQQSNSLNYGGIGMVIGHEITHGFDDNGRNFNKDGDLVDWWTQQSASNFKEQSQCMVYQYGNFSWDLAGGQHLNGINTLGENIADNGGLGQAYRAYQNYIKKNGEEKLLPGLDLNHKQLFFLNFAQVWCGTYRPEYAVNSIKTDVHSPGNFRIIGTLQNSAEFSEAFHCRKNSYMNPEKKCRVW
Sequence of Cathepsin Z (Homo sapiens) (Q9UBR2 whole entry): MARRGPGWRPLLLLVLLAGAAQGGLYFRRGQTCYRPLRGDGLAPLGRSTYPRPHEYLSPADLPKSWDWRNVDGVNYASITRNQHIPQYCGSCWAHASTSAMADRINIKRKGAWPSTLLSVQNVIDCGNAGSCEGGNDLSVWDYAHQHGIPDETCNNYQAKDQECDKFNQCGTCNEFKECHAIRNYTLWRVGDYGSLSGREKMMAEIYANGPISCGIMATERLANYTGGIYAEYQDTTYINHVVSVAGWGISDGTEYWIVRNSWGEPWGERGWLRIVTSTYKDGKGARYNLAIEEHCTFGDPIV
Sequence of Renin (Homo sapiens) (P00797 whole entry): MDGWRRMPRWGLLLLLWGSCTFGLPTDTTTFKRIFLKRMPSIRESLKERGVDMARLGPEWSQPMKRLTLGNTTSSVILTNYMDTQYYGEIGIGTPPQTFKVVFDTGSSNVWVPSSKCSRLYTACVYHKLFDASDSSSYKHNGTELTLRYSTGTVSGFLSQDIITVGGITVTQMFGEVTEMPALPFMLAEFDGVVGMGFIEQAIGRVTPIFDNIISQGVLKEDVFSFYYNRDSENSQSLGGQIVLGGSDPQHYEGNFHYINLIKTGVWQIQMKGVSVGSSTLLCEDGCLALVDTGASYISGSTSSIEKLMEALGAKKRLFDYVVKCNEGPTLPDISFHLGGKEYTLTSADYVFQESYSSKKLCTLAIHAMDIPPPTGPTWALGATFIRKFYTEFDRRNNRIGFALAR

## CC(C)C[C@H](NC(=O)[C@@H](NC(=O)c1cccc(-c2ccccc2)n1)[C@@H](C)O)B(O)O [DELANZOMIB]
Cytochrome P450 2C9
  Activity: Not Active
Renin (Homo sapiens)
  inhibition: -3%
[1]
  inhibition: 5%
[2]
  inhibition: -8%
[3]
  inhibition: 0%
[4]
  inhibition: -5%
Trypsin (Homo sapiens)
  inhibition: 0%
[5]
  AUC(0-inf): 2200 ng·h/mL
[6]
  half-life: > 0.667 h
[7]
  fraction unbound: 0.001
[8]
  inhibition: -3%
[9]
  inhibition: -1%
Sus scrofa [10]
  inhibition: -6%
Mus musculus
  Activity: inactive
[11]
  half-life: 86 h
[12]
  IC50: 1.5 µM
[13]
  half-life: 71 h
[14]
  inhibition: 1%
Caspase-7 (Homo sapiens)
  inhibition: 0%
[15]
  half-life: 53 h
Chymase
  IC50: 3.53 µM
Caspase-3 (Homo sapiens)
  inhibition: 2%
Homo sapiens
  inhibition: 59%
[16]
  inhibition: 6%
[17]
  inhibition: 72%
[18]
  IC50: 5.33 µM
Caspase-2 (Homo sapiens)
  inhibition: 1%
Cytochrome P450 3A4
  IC50: 3.5 µM
[19]
  Vd: 10.3 L/kg
Neutrophil elastase
  IC50: 3.55 µM
[20]
  inhibition: -3%
Caspase-9 (Homo sapiens)
  inhibition: -1%
[21]
  inhibition: 0%
[22]
  inhibition: 1%
Caspase-1 (Homo sapiens)
  inhibition: 1%
[23]
  inhibition: 12%
[24]
  inhibition: 7%
[25]
  inhibition: 27%
[26]
  half-life: > 0.667 h
[27]
  half-life: 0.25 h
Cathepsin G
  IC50: 2.11 µM
[28]
  clearance: 23.3 mL/min/kg
[29]
  half-life: > 0.667 h
[30]
  inhibition: 4%
Cytochrome P450 2D6
  Activity: Not Active
[31]
  inhibition: 86%
[32]
  inhibition: 13%
[33]
  inhibition: 0%
[34]
  inhibition: 12%
[35]
  AUC(0-inf): 1030 ng·h/mL
Sus scrofa [36]
  inhibition: -5%
[37]
  EC50: 0.0135 µM
